For assay [1], the system named is Hepatocyte. Nature of the assay: Inhibition of lipogenesis in mouse primary hepatocytes assessed as increase in CPT1alpha mRNA expression at 3 uM in presence of 100 nM insulin and 5 to 25 mM glucose measured after 18 hrs by RT-qPCR assay. Type of assay: functional, cell-based. A digest of the protocol:
(§1)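 Primary hepatocytes isolated from C57BL/6 mice by two-step perfusion. Cells incubated 18 h with 3 μM inhibitor, with 0 or 100 nM insulin and 5 or 25 mM glucose. Transcripts quantified by SYBR Green RT-qPCR after Trizol RNA extraction; proteins by western blot of lysates. Mean ± SEM.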
On the technique in general: In qPCR the cycle at which signal appears reflects the starting amount.

Assay [2] relates to Adipocyte. The assay is described as follows: Inhibition of lipogenesis in mouse adipocytes isolated stromal vascular cells assessed as decrease in PPARgamma protein expression measured after 24 hrs by western blot analysis. Type of assay: functional, cell-based. Background: A western blot detects proteins with antibodies after separation by electrophoresis.
The subject of assay [3] is Hepatocyte. The assay is described as follows: Inhibition of lipogenesis in mouse primary hepatocytes assessed as decrease in HMGCS1 mRNA expression at 3 uM in presence of 100 nM insulin and 5 to 25 mM glucose measured after 18 hrs by RT-qPCR assay. Type of assay: functional, cell-based. A digest of the protocol:
as §1

The subject of assay [4] is Hepatocyte. Nature of the assay: Inhibition of glucogenesis in mouse primary hepatocytes stimulated with 100 uM 8-Br-cAMP assessed as decrease in G6Pc mRNA expression at 3 uM in combination with 2 mM metformin measured by RT-qPCR assay. Type of assay: functional, cell-based. A digest of the protocol: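 Primary mouse hepatocytes given 3 μM compound with 2 mM metformin in the presence of 100 μM 8-Br-cAMP. Gluconeogenic gene mRNA measured by SYBR Green RT-qPCR. Mean ± SEM, three independent experiments.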

The subject of assay [5] is Mus musculus. Nature of the assay: Anti-obesity activity in 6 hrs fasted C57BL/6 mouse supplemented with normal chow diet assessed as effect on insulin sensitivity at 20 mg/kg/day, ip administered for 1 week measured by insulin tolerance test. It counts as functional, organism-based. The conditions noted are these: time 1.0 weeks. The method, boiled down: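 Insulin tolerance test in normal-chow male C57BL/6 mice (8 weeks), after 7 days of ip dosing at 20 mg·kg−1·day−1. 6 h fast, then insulin 0.75 UI/kg body weight ip; blood glucose followed. Mean ± SEM, n = 5–9.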

The subject of assay [6] is Mus musculus. Nature of the assay: Inhibition of hepatic lipogenesis in C57BL/6 mouse supplemented with normal chow diet assessed as effect on ACO mRNA expression at 20 mg/kg/day, ip administered for 1 week measured by RT-qPCR assay. Type of assay: functional, organism-based. The conditions noted are these: time 1.0 weeks. A digest of the protocol: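 Normal-chow male C57BL/6 mice, 8 weeks old, were injected ip at 20 mg·kg−1·day−1 daily for 7 days or given vehicle. Liver RNA was extracted with Trizol, and fatty-acid-oxidation gene transcripts were quantified by SYBR Green RT-qPCR. n = 5–9; mean ± SEM.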

Assay [7] concerns Adipocyte. The assay is described as follows: Inhibition of lipogenesis in mouse adipocytes isolated stromal vascular cells assessed as decrease in adiponectin mRNA expression measured after 24 hrs by RT-qPCR assay. Type of assay: functional, cell-based. A digest of the protocol:
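Stromal vascular cells from inguinal WAT of C57BL/6 mice, grown in DMEM/F12 + 10% FBS at 37 °C, 10% CO2. At confluence, induced 48 h with 5 μg/ml insulin, 1 μM dexamethasone, 0.5 mM isobutylmethylxanthine, then 6 days in 5 μg/ml insulin; fully differentiated day 8. Mature adipocytes exposed to inhibitor 24 h. Total RNA by Trizol, SYBR Green RT-qPCR; protein by western blot.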

Assay [8] relates to Mus musculus. Nature of the assay: Inhibition of lipogenesis in C57BL/6 mouse supplemented with high-fat diet assessed as decrease in adipocyte size of WAT at 20 mg/kg/day, ip administered for 1 week. The conditions noted are these: time 1.0 weeks. It counts as functional, organism-based. The method, boiled down:
(§2)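 Male C57BL/6 mice were fed high-fat diet for 14 weeks from 5 weeks of age, then injected ip with 20 mg·kg−1·day−1 for 7 days or given vehicle. Epididymal and inguinal WAT were weighed, examined by H&E, and analysed. Transcripts were measured by Trizol/SYBR Green RT-qPCR; proteins by western blot. n = 5–9; mean ± SEM.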

In assay [9] the test system is Hepatocyte. The assay is described as follows: Inhibition of glucogenesis in mouse primary hepatocytes stimulated with 100 uM 8-Br-cAMP assessed as decrease in glucose production at 3 uM measured after 24 hrs. It counts as functional, cell-based. A digest of the protocol: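 Two-step-perfusion primary mouse hepatocytes pretreated 16 h with 100 nM dexamethasone. Then incubated 24 h in glucose-free DMEM with 1 mM pyruvate, 10 mM lactate, 0.25% BSA, 100 μM 8-Br-cAMP and 3 μM test agent. Medium glucose measured colorimetrically. Mean ± SEM, three independent experiments.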

Assay [10] concerns Mus musculus. The assay is described as follows: Anti-obesity activity in C57BL/6 mouse supplemented with high fat diet assessed as effect on random blood glucose at 20 mg/kg/day, ip administered for 1 week. The conditions noted are these: time 1.0 weeks. It counts as functional, organism-based. A digest of the protocol: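 Male C57BL/6 mice fed high-fat diet for 14 weeks from 5 weeks of age, then ip 20 mg·kg−1·day−1 for 7 days. Body weight, EchoMRI lean/fat mass, and random or 16 h-fasted blood glucose recorded, as the line states.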

Assay [11] concerns Hepatocyte. Nature of the assay: Inhibition of glucogenesis in mouse primary hepatocytes stimulated with 100 uM 8-Br-cAMP assessed as decrease in PEPCK mRNA expression at 3 uM in presence of cAMP measured after 8 hrs by RT-qPCR assay. It counts as functional, cell-based. A digest of the protocol:
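Primary mouse hepatocytes treated with 3 μM compound and 100 μM 8-Br-cAMP for 8 h. Trizol RNA, SYBR Green RT-qPCR of the named transcript. Mean ± SEM, three independent experiments.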

For assay [12], the system named is Mus musculus. The assay is described as follows: Anti-obesity activity in C57BL/6 mouse supplemented with high fat diet assessed as decrease in blood glucose level at 20 mg/kg/day, ip administered for 1 week measured by pyruvate tolerance test. Type of assay: functional, organism-based. The conditions noted are these: time 1.0 weeks. A digest of the protocol: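 High-fat diet male C57BL/6 mice (14 weeks on HFD from 5 weeks of age) dosed ip at 20 mg·kg−1·day−1 for 7 days. 16 h fast, then pyruvate 2 g/kg body weight ip; blood glucose tracked.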

Assay [13] concerns Mus musculus. Nature of the assay: Inhibition of lipogenesis in C57BL/6 mouse supplemented with high-fat diet assessed as decrease in SREBP-1c mRNA expression at 20 mg/kg/day, ip administered for 1 week measured by RT-qPCR assay. The conditions noted are these: time 1.0 weeks. It counts as functional, organism-based. A digest of the protocol:
as §2

Assay [14] deals with Hepatocyte. Nature of the assay: Inhibition of lipogenesis in mouse primary hepatocytes assessed as decrease in FASN mRNA expression at 3 uM in presence of 100 nM insulin and 5 to 25 mM glucose measured after 18 hrs by RT-qPCR assay. It counts as functional, cell-based. A digest of the protocol:
as §1

The target in assay [15] is CREB-binding protein/Histone acetyltransferase p300 (Homo sapiens) (UniProt Q09472+Q92793). Nature of the assay: Inhibition of CBP/p300 in human HepG2 cells assessed as increase in FOXO1 and COP1 interaction at 3 uM. Type of assay: cell-based. A digest of the protocol:
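HepG2 cells treated with 3 μM compound. FOXO1–COP1 interaction assessed by immunoprecipitation: lysate with antibody 2 h, then protein A/G beads overnight at 4 °C, followed by western blot.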

For assay [16], the system named is Mus musculus. Nature of the assay: Inhibition of lipogenesis in C57BL/6 mouse supplemented with high-fat diet assessed as decrease in PPARgamma protein expression at 20 mg/kg/day, ip administered for 1 week measured measured by western blot analysis. Type of assay: functional, organism-based. The conditions noted are these: time 1.0 weeks. The method, boiled down: as §2

Assay [17] relates to Mus musculus. The assay is described as follows: Inhibition of lipogenesis in C57BL/6 mouse supplemented with normal chow diet assessed as decrease in PPARgamma protein expression at 20 mg/kg/day, ip administered for 1 week measured measured by western blot analysis. Type of assay: functional, organism-based. The conditions noted are these: time 1.0 weeks. The method, boiled down: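 Eight-week-old male C57BL/6 mice on normal chow were given 20 mg·kg−1·day−1 ip daily for 7 days or vehicle. Epididymal WAT was collected. Lipogenic, adipogenic and fatty-acid-oxidation transcripts were quantified by Trizol extraction and SYBR Green RT-qPCR. FAS, ACC, PPARγ and C/EBPα protein were assessed by western blot. n = 5–9; mean ± SEM.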

The source made the active and inactive calls. No cut-off for these calls is given here.

Sequence of CREB-binding protein/Histone acetyltransferase p300 (Homo sapiens) (Q09472 whole entry, looked up): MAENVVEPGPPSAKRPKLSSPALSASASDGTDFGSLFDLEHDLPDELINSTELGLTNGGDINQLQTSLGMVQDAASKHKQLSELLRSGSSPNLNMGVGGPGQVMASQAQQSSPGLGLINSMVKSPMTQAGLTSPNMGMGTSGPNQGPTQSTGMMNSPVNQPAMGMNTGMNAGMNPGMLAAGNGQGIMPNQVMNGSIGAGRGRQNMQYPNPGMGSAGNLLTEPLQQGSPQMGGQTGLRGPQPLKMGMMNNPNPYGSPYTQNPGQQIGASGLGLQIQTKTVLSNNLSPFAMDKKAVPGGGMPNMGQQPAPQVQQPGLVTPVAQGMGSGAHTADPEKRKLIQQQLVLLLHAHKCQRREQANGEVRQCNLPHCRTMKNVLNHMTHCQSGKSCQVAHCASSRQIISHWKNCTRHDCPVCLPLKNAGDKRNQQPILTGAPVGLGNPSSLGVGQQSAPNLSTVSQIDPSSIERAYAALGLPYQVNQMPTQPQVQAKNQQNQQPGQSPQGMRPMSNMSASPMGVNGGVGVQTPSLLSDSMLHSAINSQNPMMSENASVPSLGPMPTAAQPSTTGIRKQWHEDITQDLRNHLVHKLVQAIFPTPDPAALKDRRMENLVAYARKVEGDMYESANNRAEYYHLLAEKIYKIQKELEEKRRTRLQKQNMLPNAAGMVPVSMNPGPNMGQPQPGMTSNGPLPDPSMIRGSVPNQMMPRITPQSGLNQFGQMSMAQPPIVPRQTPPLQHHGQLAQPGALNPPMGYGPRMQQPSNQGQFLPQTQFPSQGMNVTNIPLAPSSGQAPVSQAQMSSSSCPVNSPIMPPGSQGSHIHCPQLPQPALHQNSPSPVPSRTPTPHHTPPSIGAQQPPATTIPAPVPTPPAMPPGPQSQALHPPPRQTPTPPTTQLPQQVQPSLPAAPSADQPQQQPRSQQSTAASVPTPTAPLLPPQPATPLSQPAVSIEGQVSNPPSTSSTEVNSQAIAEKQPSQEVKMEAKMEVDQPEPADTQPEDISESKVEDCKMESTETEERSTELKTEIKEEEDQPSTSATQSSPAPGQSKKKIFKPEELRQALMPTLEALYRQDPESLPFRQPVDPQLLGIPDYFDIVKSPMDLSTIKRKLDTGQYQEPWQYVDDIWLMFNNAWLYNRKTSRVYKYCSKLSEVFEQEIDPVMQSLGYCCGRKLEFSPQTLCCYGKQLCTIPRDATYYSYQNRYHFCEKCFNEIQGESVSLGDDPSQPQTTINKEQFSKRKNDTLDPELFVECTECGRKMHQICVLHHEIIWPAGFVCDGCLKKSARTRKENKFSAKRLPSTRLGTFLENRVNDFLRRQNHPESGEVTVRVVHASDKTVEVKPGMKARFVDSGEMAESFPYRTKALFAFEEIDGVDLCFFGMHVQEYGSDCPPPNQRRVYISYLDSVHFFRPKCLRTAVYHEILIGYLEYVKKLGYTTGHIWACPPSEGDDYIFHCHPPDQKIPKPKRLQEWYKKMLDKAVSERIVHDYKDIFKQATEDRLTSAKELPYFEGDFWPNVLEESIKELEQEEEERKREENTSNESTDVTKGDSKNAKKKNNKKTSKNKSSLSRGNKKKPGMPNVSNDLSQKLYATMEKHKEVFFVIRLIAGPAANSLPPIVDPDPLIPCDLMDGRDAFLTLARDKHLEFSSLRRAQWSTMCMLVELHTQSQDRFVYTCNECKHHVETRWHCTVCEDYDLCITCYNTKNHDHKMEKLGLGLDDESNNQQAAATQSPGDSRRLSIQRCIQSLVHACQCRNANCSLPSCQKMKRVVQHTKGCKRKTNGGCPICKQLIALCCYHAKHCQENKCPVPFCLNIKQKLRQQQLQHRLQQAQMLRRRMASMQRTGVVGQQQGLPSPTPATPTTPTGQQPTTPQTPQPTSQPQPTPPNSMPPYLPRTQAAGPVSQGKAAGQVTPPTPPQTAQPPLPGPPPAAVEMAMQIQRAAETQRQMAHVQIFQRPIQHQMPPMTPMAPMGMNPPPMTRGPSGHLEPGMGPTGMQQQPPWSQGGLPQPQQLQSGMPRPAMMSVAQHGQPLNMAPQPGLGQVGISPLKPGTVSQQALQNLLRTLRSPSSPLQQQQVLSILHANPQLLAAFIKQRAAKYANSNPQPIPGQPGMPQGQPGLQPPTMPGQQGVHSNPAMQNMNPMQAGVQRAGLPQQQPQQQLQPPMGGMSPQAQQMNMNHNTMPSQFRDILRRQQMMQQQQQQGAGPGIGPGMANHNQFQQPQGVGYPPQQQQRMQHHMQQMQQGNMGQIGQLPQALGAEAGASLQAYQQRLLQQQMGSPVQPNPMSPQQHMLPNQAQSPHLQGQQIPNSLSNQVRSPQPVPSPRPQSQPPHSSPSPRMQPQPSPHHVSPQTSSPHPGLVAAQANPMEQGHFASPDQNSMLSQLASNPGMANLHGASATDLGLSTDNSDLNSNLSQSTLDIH
Sequence of CREB-binding protein/Histone acetyltransferase p300 (Homo sapiens) (Q92793 whole entry, looked up): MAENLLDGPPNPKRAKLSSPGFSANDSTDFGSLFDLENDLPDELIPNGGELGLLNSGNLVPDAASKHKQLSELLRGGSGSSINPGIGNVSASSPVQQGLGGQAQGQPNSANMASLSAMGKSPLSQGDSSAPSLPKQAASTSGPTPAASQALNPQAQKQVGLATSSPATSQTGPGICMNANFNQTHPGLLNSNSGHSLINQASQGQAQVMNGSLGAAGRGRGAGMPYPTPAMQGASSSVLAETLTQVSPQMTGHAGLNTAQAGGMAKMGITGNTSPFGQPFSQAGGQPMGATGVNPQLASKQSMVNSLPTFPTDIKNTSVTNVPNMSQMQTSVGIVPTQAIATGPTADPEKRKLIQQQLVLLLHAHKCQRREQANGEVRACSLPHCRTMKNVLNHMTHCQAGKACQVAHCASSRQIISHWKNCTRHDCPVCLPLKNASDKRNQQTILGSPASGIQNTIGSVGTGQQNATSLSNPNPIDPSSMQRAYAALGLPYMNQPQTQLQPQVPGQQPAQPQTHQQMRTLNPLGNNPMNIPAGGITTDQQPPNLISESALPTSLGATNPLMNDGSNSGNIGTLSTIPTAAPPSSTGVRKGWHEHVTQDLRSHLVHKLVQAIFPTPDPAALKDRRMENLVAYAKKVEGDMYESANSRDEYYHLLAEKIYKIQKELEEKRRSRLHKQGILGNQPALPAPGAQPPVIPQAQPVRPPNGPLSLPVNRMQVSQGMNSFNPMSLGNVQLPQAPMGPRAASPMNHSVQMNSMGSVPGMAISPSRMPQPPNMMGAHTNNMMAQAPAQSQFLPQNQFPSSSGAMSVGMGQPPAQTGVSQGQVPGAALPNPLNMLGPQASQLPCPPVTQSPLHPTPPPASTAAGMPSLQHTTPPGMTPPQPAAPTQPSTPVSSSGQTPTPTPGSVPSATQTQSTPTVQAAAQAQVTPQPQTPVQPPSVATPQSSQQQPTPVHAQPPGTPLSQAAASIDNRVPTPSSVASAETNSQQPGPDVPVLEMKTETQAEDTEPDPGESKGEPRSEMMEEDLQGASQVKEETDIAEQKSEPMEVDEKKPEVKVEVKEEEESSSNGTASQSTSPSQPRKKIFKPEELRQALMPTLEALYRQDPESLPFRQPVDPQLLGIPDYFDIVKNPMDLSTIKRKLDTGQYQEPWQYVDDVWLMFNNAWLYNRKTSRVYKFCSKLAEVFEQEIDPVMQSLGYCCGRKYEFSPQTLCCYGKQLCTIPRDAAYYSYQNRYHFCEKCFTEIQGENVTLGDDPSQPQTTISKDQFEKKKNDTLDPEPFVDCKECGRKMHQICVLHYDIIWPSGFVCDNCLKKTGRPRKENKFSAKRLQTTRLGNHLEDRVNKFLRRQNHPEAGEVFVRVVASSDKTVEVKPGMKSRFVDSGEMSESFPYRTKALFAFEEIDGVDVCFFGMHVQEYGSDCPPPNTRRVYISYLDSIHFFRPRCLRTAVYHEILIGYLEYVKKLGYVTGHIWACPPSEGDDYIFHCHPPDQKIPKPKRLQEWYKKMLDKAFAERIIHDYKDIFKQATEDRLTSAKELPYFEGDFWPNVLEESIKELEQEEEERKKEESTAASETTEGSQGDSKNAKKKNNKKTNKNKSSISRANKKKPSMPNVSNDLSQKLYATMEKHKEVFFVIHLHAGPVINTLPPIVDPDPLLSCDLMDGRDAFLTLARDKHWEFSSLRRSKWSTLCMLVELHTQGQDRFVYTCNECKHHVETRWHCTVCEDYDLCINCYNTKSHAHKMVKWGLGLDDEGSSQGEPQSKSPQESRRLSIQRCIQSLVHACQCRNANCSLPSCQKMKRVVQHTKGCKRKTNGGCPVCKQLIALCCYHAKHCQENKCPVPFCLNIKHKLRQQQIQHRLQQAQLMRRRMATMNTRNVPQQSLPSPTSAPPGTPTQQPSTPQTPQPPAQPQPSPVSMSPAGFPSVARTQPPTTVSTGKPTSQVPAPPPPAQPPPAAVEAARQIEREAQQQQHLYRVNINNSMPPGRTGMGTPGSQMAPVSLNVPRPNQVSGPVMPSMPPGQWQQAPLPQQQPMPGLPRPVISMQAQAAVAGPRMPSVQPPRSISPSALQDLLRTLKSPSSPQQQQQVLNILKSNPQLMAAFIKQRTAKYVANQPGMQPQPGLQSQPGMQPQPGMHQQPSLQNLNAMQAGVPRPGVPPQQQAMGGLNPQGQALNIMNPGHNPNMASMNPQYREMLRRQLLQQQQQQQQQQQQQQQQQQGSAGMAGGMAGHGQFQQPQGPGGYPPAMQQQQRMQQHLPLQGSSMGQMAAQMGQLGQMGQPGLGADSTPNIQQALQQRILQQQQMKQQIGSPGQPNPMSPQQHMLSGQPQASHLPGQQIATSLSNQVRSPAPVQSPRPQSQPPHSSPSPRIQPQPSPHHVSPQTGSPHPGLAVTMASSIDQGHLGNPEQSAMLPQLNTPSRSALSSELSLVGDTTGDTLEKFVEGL

For the compound `CNC(=O)Nc1ccc2c(c1)CCS21OC(=O)N(CC(=O)N(Cc2ccc(F)cc2)[C@@H](C)C(F)(F)F)C1=O` (some centres not stated), the inhibition result with Hepatocyte [1], with Adipocyte [2], with Hepatocyte [3], with Hepatocyte [4], in the assay on Adipocyte [7] and in the assay on Mus musculus [8] was “Active” throughout. The inhibition entry (with Hepatocyte [9]; in the assay on Hepatocyte [11]; with Mus musculus [13]; in the assay with Hepatocyte [14]; in [15]; with Mus musculus [16]) was “Active” each time. The inhibition result in the assay with Mus musculus [17] is “Active”. The result in the assay with Mus musculus [5] and in the assay with Mus musculus [10] was inactive. Moreover, the inhibition entry in the assay with Mus musculus [6] is “inactive”. Moreover, the outcome in the assay on Mus musculus [12] was Active.

The record behind these values is ChEMBL document CHEMBL5674890, “Selective inhibition of CBP/p300 HAT by A-485 results in suppression of lipogenesis and hepatic gluconeogenesis” (Cell Death Dis, 2020).
